Drawing on ChEMBL document CHEMBL4840316, “Structure-based screening for the discovery of 1,2,4-oxadiazoles as promising hits for the development of new anti-inflammatory agents interfering with eicosanoid biosynthesis pathways” (Eur J Med Chem, 2021), this text covers Activity for ten molecules.

In data set [1] the target is T1, Prostaglandin E synthase (Homo sapiens) (UniProt O14684).
T1 sequence (whole entry): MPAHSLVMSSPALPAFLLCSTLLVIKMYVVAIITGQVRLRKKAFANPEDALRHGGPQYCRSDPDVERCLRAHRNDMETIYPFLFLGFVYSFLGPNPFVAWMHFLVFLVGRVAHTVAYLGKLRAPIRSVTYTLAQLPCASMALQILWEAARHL
Description: Inhibition of mPGES-1 obtained from IL-beta stimulated human A549 cells microsomes assessed as residual activity by measuring conversion of PGH2 to PGE2 at 10 uM by cell-free RP-HPLC method. The conditions noted are these: Microsome. The method, boiled down: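 Microsomes from A549 cells stimulated with IL-1β (1 ng/ml) for 48 h. Diluted in 0.1 M potassium phosphate pH 7.4 with 2.5 mM glutathione. Pre-incubated 15 min on ice with compound (single 10 µM, or 0.03–10 µM for the curve) or 1% DMSO. 20 µM PGH2 added for 1 min; stopped with FeCl3/citric acid containing 11β-PGE2 standard. PGE2 measured by SPE and RP-HPLC. n = 3.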

Data set [2] deals with T2, Polyunsaturated fatty acid 5-lipoxygenase (Homo sapiens) (UniProt P09917).
T2 sequence (whole entry): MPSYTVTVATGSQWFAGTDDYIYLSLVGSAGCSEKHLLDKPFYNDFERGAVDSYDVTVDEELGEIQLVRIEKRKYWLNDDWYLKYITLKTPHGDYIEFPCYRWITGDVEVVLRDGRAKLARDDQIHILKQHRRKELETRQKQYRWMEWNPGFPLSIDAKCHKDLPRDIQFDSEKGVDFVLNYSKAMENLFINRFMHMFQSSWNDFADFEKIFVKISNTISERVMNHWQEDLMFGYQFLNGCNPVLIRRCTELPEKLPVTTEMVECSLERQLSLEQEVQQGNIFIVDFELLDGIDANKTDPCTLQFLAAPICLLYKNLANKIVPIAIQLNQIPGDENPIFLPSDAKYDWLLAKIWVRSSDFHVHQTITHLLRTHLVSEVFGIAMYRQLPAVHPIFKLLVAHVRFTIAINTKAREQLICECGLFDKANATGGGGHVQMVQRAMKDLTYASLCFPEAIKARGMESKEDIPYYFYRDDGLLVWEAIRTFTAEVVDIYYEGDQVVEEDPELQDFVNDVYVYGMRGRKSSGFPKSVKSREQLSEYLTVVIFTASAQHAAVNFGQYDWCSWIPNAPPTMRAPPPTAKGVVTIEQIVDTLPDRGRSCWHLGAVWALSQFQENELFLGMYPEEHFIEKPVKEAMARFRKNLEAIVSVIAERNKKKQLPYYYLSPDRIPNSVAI
Description: Inhibition of 5-LO in A23187-stimulated human intact neutrophils assessed as reduction in LTB4/5-HETE formation by measuring residual activity at 10 uM measured after 20 mins by RP-HPLC method. The class given is tissue-based. The conditions noted are these: Neutrophil. The method, boiled down:
(§1)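 Human neutrophils at 5 × 10^6/mL in PBS with 0.1% glucose and 1 mM CaCl2. Pre-incubated with compound or 0.1% DMSO for 10 min at 37 °C. Stimulated with 2.5 µM A23187, with or without 20 µM AA, for 10 min at 37 °C. Stopped with cold methanol; PGB1 internal standard. LTB4, its trans isomers and 5-HETE quantified by SPE and RP-HPLC; % of control.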

In data set [3] the target is T2, Polyunsaturated fatty acid 5-lipoxygenase (Homo sapiens). The data set is described as follows: Inhibition of 5-LO in A23187/AA-stimulated human intact neutrophils assessed as reduction in LTB4/5-HETE formation by measuring residual activity at 10 uM measured after 20 mins by RP-HPLC method. Type of data set: tissue-based. Conditions: Neutrophil. The method, boiled down:
as §1

Data set [4] shares this target. Description: Inhibition of 5-LO (unknown origin) expressed in Escherichia coli BL21 assessed as residual activity at 10 uM by RP-HPLC method relative to control. The method, boiled down: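 Human recombinant 5-LO expressed in E. coli BL21 and purified on ATP-agarose. 0.5 µg enzyme in 1 mL PBS + 1 mM EDTA pre-incubated with compound or 0.1% DMSO for 10 min on ice. Reaction started with 20 µM AA and 2 mM CaCl2, run 10 min at 37 °C, stopped with ice-cold methanol. Products analysed; activity as % of control.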

Data set [5] concerns the target T3, Bifunctional epoxide hydrolase 2 (Homo sapiens) (UniProt P34913).
T3 sequence (whole entry): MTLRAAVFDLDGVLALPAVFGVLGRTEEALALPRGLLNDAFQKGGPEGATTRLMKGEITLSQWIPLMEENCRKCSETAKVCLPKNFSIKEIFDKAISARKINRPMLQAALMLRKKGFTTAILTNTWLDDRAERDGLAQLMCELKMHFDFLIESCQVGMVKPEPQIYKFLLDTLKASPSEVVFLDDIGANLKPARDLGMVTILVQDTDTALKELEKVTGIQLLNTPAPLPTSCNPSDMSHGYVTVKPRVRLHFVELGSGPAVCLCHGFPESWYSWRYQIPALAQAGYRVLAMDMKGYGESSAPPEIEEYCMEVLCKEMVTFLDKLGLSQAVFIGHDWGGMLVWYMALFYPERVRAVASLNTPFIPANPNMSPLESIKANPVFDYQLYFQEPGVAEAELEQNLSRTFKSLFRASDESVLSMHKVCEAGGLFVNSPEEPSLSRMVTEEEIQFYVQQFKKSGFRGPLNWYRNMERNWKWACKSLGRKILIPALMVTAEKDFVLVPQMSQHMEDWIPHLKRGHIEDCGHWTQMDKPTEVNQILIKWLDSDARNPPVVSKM
Description: Inhibition of recombinant human sEH expressed in sf9 insect cells assessed as residual activity at 10 uM using PHOME as substrate preincubated for 15 mins followed by substrate addition and measured after 60 mins relative to control. Conditions: time 75.0 min. The method, boiled down: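 Human recombinant sEH from baculovirus-infected Sf9 cells, affinity-purified. Diluted in 25 mM Tris pH 7 with 0.1 mg/mL BSA. Pre-incubated 15 min at room temperature with 10 µM compound or 0.1% DMSO. 50 µM PHOME added, run 60 min at room temperature, stopped with ZnSO4. Fluorescence read at ex 330 / em 465 nm.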

The next data set relates to Monocyte. The data set is described as follows: Cytotoxicity against human monocyte cells assessed as cell viability at 10 uM measured after 24 hrs by MTT assay. Type of data set: cell-based. The method, boiled down:
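Human monocytes isolated from PBMC by adherence, 0.2 × 10^6 per well in buffer. Exposed to 10 µM compound or 0.5% DMSO for 24 h (37 °C, 5% CO2). MTT for 2 h, then SDS lysis (10%, pH 4.5) for 17 h. Absorbance read at 570 nm; viability as % of vehicle, n = 3.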
A general note: Formazan colour is commonly taken as a measure of viable cells.

The next data set relates to A549. Description: Cytotoxicity against human A549 cells assessed as cell viability at 10 uM measured after 48 hrs by MTT assay. Type of data set: cell-based. The conditions noted are these: a549, 48 h. In outline:
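A549 cells in DMEM + 10% FBS, 2 × 10^4 per well, seeded in triplicate. Exposed to 10 µM compound or 0.1% DMSO for 48 h at 37 °C, 5% CO2. MTT added for 1 h, formazan dissolved in DMSO, absorbance read at 570 nm. Viability given as % of vehicle, n = 3.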

Data set [6] has as its target Prostaglandin G/H synthase 1 (Ovis aries) (UniProt P05979). The data set is described as follows: Inhibition of ovine COX-1 assessed as residual activity at 10 uM using arachidonic acid as substrate preincubated for 5 mins by RP-HPLC method relative to control. The conditions noted are these: time 10.0 min.
Data set [7] concerns Mus musculus. Description: Antiinflammatory activity in zymosan-induced CD-1 mouse peritonitis model assessed as reduction in zymosan-induced IL-6 level in peritoneal exudate at 3 mg/kg, ip treated with compound for 30 mins after 4 to 24 hrs zymosan stimulation by ELISA. The class given is functional, organism-based. Background: ELISA stands for enzyme-linked immunosorbent assay.

Data set [8] relates to Mus musculus. The data set is described as follows: Antiinflammatory activity in zymosan-induced CD-1 mouse peritonitis model assessed as reduction in zymosan-induced neutrophil recruitment at 10 mg/kg, ip treated with compound for 30 mins after 4 hrs zymosan stimulation by ELISA. The class given is functional, organism-based. In outline: (§2)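 Male CD-1 mice (10–14 wk, 25–30 g), n = 6/group, injected i.p. with boiled zymosan A (500 mg/kg in PBS). Compound (0.1–10 mg/kg, DMSO/saline 1:3) given i.p. 30 min afterwards. Peritoneal lavage with 2 mL PBS at 4 or 24 h. Total leukocytes counted by automated counter with trypan blue, normalized to exudate. Mean ± S.D.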

Data set [9] relates to Mus musculus. Description: Antiinflammatory activity in zymosan-induced CD-1 mouse peritonitis model assessed as reduction in zymosan-induced neutrophil recruitment at 10 mg/kg, ip treated with compound for 30 mins after 24 hrs zymosan stimulation by ELISA. Type of data set: functional, organism-based. In outline: as §2
The test system of data set [10] is Mus musculus. The data set is described as follows: Antiinflammatory activity in zymosan-induced CD-1 mouse peritonitis model assessed as reduction in zymosan-induced IL-1beta level in peritoneal exudate at 3 mg/kg, ip treated with compound for 30 mins after 4 to 24 hrs zymosan stimulation by ELISA. The class given is functional, organism-based.
In data set [11] the test system is Mus musculus. The data set is described as follows: Antiinflammatory activity in zymosan-induced CD-1 mouse peritonitis model assessed as reduction in zymosan-induced TNF-alpha level in peritoneal exudate at 3 mg/kg, ip treated with compound for 30 mins after 4 to 24 hrs zymosan stimulation by ELISA. The class given is functional, organism-based.

The source made the active and inactive calls. The calls are words filed in the database; no cut-off is given here.

Sequence of Prostaglandin G/H synthase 1 (Ovis aries) (P05979 whole entry, looked up): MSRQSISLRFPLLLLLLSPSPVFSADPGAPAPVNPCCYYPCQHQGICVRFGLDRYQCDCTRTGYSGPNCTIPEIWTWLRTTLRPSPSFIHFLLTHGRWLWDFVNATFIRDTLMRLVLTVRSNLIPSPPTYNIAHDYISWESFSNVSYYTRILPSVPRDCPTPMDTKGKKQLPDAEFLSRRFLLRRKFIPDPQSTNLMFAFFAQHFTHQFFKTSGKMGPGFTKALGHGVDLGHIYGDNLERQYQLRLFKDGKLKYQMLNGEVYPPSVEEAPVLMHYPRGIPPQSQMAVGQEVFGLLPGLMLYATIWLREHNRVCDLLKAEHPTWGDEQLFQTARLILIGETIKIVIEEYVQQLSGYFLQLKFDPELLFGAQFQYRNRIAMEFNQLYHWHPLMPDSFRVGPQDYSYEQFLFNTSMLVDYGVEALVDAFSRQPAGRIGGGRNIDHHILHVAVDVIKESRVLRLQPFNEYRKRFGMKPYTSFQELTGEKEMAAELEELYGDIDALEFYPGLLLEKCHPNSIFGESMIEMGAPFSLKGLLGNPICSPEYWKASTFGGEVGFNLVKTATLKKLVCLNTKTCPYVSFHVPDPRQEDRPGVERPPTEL

In the case of `CC(c1ccc(O)cc1)c1nc(-c2ccc(-c3ccsc3)cc2)no1` (configuration not stated), the Activity in [1] is 62.9%; in data set [2], 6.02%; in data set [3], 7.54%; in data set [4] it was 61.8%; in [5] it was > 50%; in the data set on Monocyte, “Non-Toxic”. The Activity result with A549 is “Non-Toxic”; in [6], 22.5%.
As for `N[C@@H](Cc1ccc(O)cc1)c1nc(-c2ccc(-c3ccsc3)cc2)no1`, the figures for the Activity in data set [1], in [2] and in [3] were 82.7%, 95% and 74.4%, respectively.
For the molecule `Nc1ccc(O)c(-c2nc(-c3ccc(-c4ccsc4)cc3)no2)c1`, the figures for the Activity in [1], in [2] and in data set [3] were 81.9%, 84.3% and 29.6%, respectively.
The matching figures for `N[C@H](c1ccc(O)cc1)c1nc(-c2ccc(-c3ccsc3)cc2)no1`: 67.6%, 47.5% and 50.3%.
As to `c1cc(-c2nc(-c3ccc(-c4ccsc4)cc3)no2)c2cc[nH]c2c1`, the Activity is 63.2% in data set [1], 59.7% in data set [2] and 99.3% in [3].
As for `OCc1ccc(Cc2nc(-c3ccc(-c4ccsc4)cc3)no2)cc1`, the figures for the Activity in data set [1], in [2] and in [3] were 93.1%, 73.6% and 65.2%, respectively.
The matching figures for `Oc1cccc(-c2nc(-c3ccc(-c4ccsc4)cc3)no2)c1`: 84.1%, > 100% and > 100%.
The matching figures for `CC(=O)N1C[C@H](O)C[C@H]1c1nc(-c2ccc(-c3ccsc3)cc2)no1`: 82.2%, 92.6% and 89.5%.
For `C[C@@H]1C[C@H]2[C@@H]3CCC4=CC(=O)C=C[C@]4(C)[C@@]3(F)[C@@H](O)C[C@]2(C)[C@@]1(O)C(=O)CO`, the outcome in the data set on Mus musculus [7], with Mus musculus [8], in the data set with Mus musculus [9], in the data set with Mus musculus [10] and in the data set with Mus musculus [11] was Active.
As for `CC(N)(Cc1ccc(O)cc1)c1nc(-c2ccc(-c3ccsc3)cc2)no1` (configuration not stated), the results for the Activity in [1], in [2] and in data set [3] were 84.7%, 78% and 61.3%, respectively.
